According to ChEMBL document CHEMBL1157080 (Eur J Med Chem, 2010):
pIC50: −log10 of the molar value.

Assays:
[1] = molecular target: T1, cGMP-specific 3',5'-cyclic phosphodiesterase (Homo sapiens, UniProt O76074); assay: Inhibition of human recombinant PDE5 after 1.5 hrs by fluorescent polarization assay
Method in brief: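 Purified PDE5 (5 μ/mL) treated with compound or vehicle plus 50 nM TAMRA-cGMP, incubated 1.5 h at 30 °C. IMAP binding reagent was then added for 30 min at 30 °C and fluorescence polarization read.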

HT-29 [2] = assay: Growth inhibition of human HT-29 cells after 72 hrs by cell titer glo assay; assay type: functional, cell-based; conditions: HT-29, 72 h
[3] = molecular target: T1, cGMP-specific 3',5'-cyclic phosphodiesterase; assay: Inhibition of human recombinant PDE5 at 100 uM after 1.5 hrs by fluorescent polarization assay
Method in brief: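 Single 100 μM screening dose, run in triplicate. Purified PDE5 with 50 nM TAMRA-cGMP, 1.5 h at 30 °C, then IMAP binding reagent for 30 min at 30 °C. Percent inhibition from fluorescence polarization.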

HT-29 [4] = assay: Growth inhibition of human HT-29 cells at 100 uM after 72 hrs by cell titer glo assay; assay type: functional; conditions: HT-29, 72 h, read-out: GI
Method in brief: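 HT-29 cells in RPMI 1640/5% FBS, >95% viable at harvest, seeded 5000 cells/well and incubated 18–24 h before dosing at a single 100 μM screening dose (final DMSO 0.1%). Percent growth inhibition from CellTiter-Glo luminescence 72 h after treatment, triplicate wells.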

pIC50 [1] | pIC50 (HT-29 [2]) | Inhibition [3] [%] | SMILES | inhibition of growth at 100 µM (HT-29 [4]) [%]
4.54 | 5.80 | 86 | COC(=O)[C@H]1Cc2c([nH]c3ccccc23)[C@@H](c2ccccc2Br)N1C(=O)CCl | 
7.30 | < 4.00 | 93.8 | CCCCN1CC(=O)N2[C@H](c3ccccc3Br)c3[nH]c4ccccc4c3C[C@H]2C1=O | 
7.40 | < 4.00 | 100 | O=C1[C@@H]2Cc3c([nH]c4ccccc34)[C@@H](c3ccccc3Br)N2C(=O)CN1Cc1ccccc1 | 
 | < 4.00 | 69.4 | O=C1[C@H]2Cc3c([nH]c4ccccc34)[C@H](c3ccccc3Br)N2C(=O)CN1Cc1ccccc1 | 
5.40 |  | 93 | CCN1C(=O)[C@H]2Cc3c([nH]c4ccccc34)[C@H](c3ccccc3Br)N2C1=O | 65.1
 |  | 66.7 | CCCCN1CC(=O)N2[C@@H](c3ccccc3Br)c3[nH]c4ccccc4c3C[C@@H]2C1=O | 50.2
 | < 4.00 | 69.1 | CCCCN1CC(=O)N2[C@@H](c3ccccc3Br)c3[nH]c4ccccc4c3C[C@H]2C1=O | 
 |  | 90.3 | CCN1CC(=O)N2[C@@H](c3ccccc3Br)c3[nH]c4ccccc4c3C[C@H]2C1=O | 
5.25 | 4.32 | 85.5 | COC(=O)[C@H]1Cc2c([nH]c3ccccc23)[C@@H](c2ccccc2Br)N1 | 89
 | < 4.00 | 48.7 | O=C1[C@@H]2Cc3c([nH]c4ccccc34)[C@H](c3ccccc3Br)N2C(=O)CN1Cc1ccccc1 | 
5.51 |  | 91.1 | COC(=O)[C@@H]1Cc2c([nH]c3ccccc23)[C@@H](c2ccccc2Br)N1 | 57.5
 |  | 47.9 | COC(=O)[C@@H]1Cc2c([nH]c3ccccc23)[C@@H](c2ccccc2Br)N1C(=O)CCl | 
 | 4.59 | 46 | COC(=O)[C@@H]1Cc2c([nH]c3ccccc23)[C@H](c2ccccc2Br)N1 | 92.8
5.21 | 4.65 | 93.5 | CCN1C(=O)[C@@H]2Cc3c([nH]c4ccccc34)[C@@H](c3ccccc3Br)N2C1=S | 
 | 5.39 | 35.8 | COC(=O)[C@@H]1Cc2c([nH]c3ccccc23)[C@H](c2ccccc2Br)N1C(=O)CCl | 
5.47 |  | 91.9 | O=C1[C@H]2Cc3c([nH]c4ccccc34)[C@@H](c3ccccc3Br)N2C(=O)CN1Cc1ccccc1 | 34.2
4.13 | < 4.00 | 82.8 | CCN1C(=O)[C@H]2Cc3c([nH]c4ccccc34)[C@H](c3ccccc3Br)N2C1=S | 
6.59 |  | 99.7 | CCCCN1CC(=O)N2[C@H](c3ccccc3Br)c3[nH]c4ccccc4c3C[C@@H]2C1=O | 55.7
7.00 |  | 96 | CN1CC(=O)N2[C@H](c3ccccc3Br)c3[nH]c4ccccc4c3C[C@@H]2C1=O | 50.4
 | 4.11 | 21.5 | COC(=O)[C@H]1Cc2c([nH]c3ccccc23)[C@H](c2ccccc2Br)N1 | 85
6.54 | 4.68 | 98.7 | CCN1C(=O)[C@H]2Cc3c([nH]c4ccccc34)[C@@H](c3ccccc3Br)N2C1=O | 79.5
 | < 4.00 | 97 | CCN1CC(=O)N2[C@H](c3ccccc3Br)c3[nH]c4ccccc4c3C[C@@H]2C1=O | 
 |  | 89.2 | CCN1CC(=O)N2[C@H](c3ccccc3Br)c3[nH]c4ccccc4c3C[C@H]2C1=O | 47.2
4.06 |  | 75.5 | CN1CC(=O)N2[C@@H](c3ccccc3Br)c3[nH]c4ccccc4c3C[C@@H]2C1=O | 61.7
5.55 | 4.57 | 92.7 | CN1CC(=O)N2[C@@H](c3ccccc3Br)c3[nH]c4ccccc4c3C[C@H]2C1=O | 76.1
6.19 | 4.62 | 89.5 | CCN1C(=O)[C@@H]2Cc3c([nH]c4ccccc34)[C@H](c3ccccc3Br)N2C1=O | 77.9
 | < 4.00 | 47.9 | COC(=O)[C@H]1Cc2c([nH]c3ccccc23)[C@H](c2ccccc2Br)N1C(=O)CCl | 
7.42 | 4.70 | 99.5 | CCN1C(=O)[C@@H]2Cc3c([nH]c4ccccc34)[C@@H](c3ccccc3Br)N2C1=O | 69.8
7.22 | 4.59 | 97.6 | CN1CC(=O)N2[C@H](c3ccccc3Br)c3[nH]c4ccccc4c3C[C@H]2C1=O | 
 |  | 91.7 | CCN1CC(=O)N2[C@@H](c3ccccc3Br)c3[nH]c4ccccc4c3C[C@@H]2C1=O | 65.6

SMILES | pIC50 [1] | pIC50 (HT-29 [2]) | Inhibition [3] [%] | inhibition of growth at 100 µM (HT-29 [4]) [%]
CN1CC(=O)N2[C@H](c3ccc4c(c3)OCO4)c3[nH]c4ccccc4c3C[C@@H]2C1=O |  | < 4.00 | 100 | 
